miR122 inh – miR-122 Renilla sensor signal increase in Huh7, primary screen, miR-122 inhibitor project, cell-based, single point, plate reader. Huh7 miR-122 Renilla luciferase sensor, 48 h; neutral wells = 0, positive control = 100. activation (reporter increase), % at 12.5 µM. 340,000 tested, 0.3% active. AID 602342, 2012;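 active = mean replicate activation score at least 90 and every replicate individually at or above 90; inconclusive = only one of the two criteria met; inactive = neither criterion met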;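 note: higher luciferase means less miR-122 activity so hits act as miR-122 inhibitors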
ERAP1 HTS inh – human ERAP1 aminopeptidase inhibitors, primary screen, biochemical, single point, plate reader; Endoplasmic reticulum aminopeptidase 1 (Homo sapiens), Q9NZ08; recombinant ERAP1, Leu-AMC fluorescence, 60 min; inhibition, % at 10.7 µM; 340,000 tested, 0.15% active; AID 652197, 2013;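 active = mean replicate inhibition of at least 30%, or all replicates individually reaching that 30% level; inactive = mean below 30% and not every replicate reaching it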
INS-1E GSIS act – GLuc luminescence reporter in INS-1E cells, primary screen for activators of glucose-dependent secretion of insulin; INS-1E GLuc reporter insulin secretion, 2-3 h; activation, % at 16.6 µM; 370,000 tested, 0.61% active; AID 743287, 2014;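 active = lowest replicate activation of at least 40%, so every replicate reaches that level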
CFTR F508del cor – F508del CFTR correction, initial screen, CFBE line, single point; CFBE cells, YFP halide quenching; stimulated with forskolin plus potentiator P3; % fluorescence drop versus neutral controls; activity (quench increase), % at 7.58 µM; 350,000 tested, 0.36% active; AID 720511, 2013;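 active = mean added fluorescence quench of at least 8% versus neutral control, with both replicates also reaching 8%; inconclusive = only one of the mean or replicate conditions met; inactive = mean below 8% and not both replicates reaching 8%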;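 note: cells transiently co-express mutant CFTR-F508del with the halide-sensitive YFP; corrector assay measuring rescue of mutant channel to the surface after 24 h compound exposure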
DENV2 CPE – inhibitors of DENV2 cytopathic effect, primary screen, cell-based, plate reader, single concentration | DENV2-infected cells, cytopathic effect rescue | CPE inhibition, % at 9.99 µM | 350,000 tested, 1.7% active; in the data active = CPE inhibition above about 20%, passing the limit was not always enough; inconclusive = no clear call, values can overlap the other calls; tested in BHK-21 cells
E-selectin induc – E-selectin induction in HUVECs, primary screen, imaging, HUVEC, immunofluorescence imaging, single point; normalized: neutral wells 0, TNF-alpha wells 100; activation, % at 7.58 µM; 260,000 tested, 0.37% active;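 active = mean E-selectin-positive cell signal at least 10% of the positive control, reached in at least 60% of replicates, without over 20% cell loss; inconclusive = no rule given, readout overlaps actives, possibly toxicity-flagged; inactive = the rest, including those meeting only one limit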
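material = human umbilical vein endothelial cells (HUVEC), E-selectin induction | quantity = 3,000 cells/well | medium = EGM-2 growth medium on 0.1% gelatin-coated wells | technique = immunofluorescence imaging | read-out basis = % PE-positive cells | control set = TNF-alpha positive control, DMSO neutral control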
Hits are given with their value; . = inactive; ? = inconclusive; / = no result shown. Shown are actives, neighbours in structure and some others; about 2.6% of the full set was active somewhere.

SMILES | miR122 inh | ERAP1 HTS inh | INS-1E GSIS act | CFTR F508del cor | DENV2 CPE | E-selectin induc
Cn1c(=O)c2[nH]c(CCCCCCCCc3nc4ccccc4[nH]3)nc2n(C)c1=O | . | . | . | . | . | .
Cc1cc2c(SCc3ccccc3Cl)nc(N)nc2nc1C | / | . | . | . | . | 88
O=C(C1CCCC1)N1CC[C@@H]2[C@H](CO)Nc3ccc(C#Cc4ccc(F)cc4)cc3[C@@H]21 | / | . | . | . | . | 54
COc1ccc(NC(=O)Nc2ccc3c(c2)C(=O)N([C@@H](C)CO)C[C@H](C)[C@H](CN(C)C(=O)Nc2ccc4c(c2)OCO4)OCCCC[C@@H](C)O3)cc1 | . | . | . | . | . | .
Cc1ccc(S(=O)(=O)Nc2ccc(S(=O)(=O)N3CCOCC3)cc2)cc1[N+](=O)[O-] | . | . | . | . | . | /
Cc1noc(C)c1NC(=O)Nc1ccc2c(c1)CC(=O)N([C@@H](C)CO)C[C@H](C)[C@@H](CN(C)C(=O)Nc1ccc(F)cc1)O2 | . | . | . | . | . | 73
O=C(O)CCC1(CCC(=O)O)CCCC(CCC(=O)O)(CCC(=O)O)C1=O | . | . | 46.6 | . | . | .
CC(C)NC(=O)N(C)C[C@@H]1Oc2c(NC(=O)Nc3ccccc3)cccc2C(=O)N([C@@H](C)CO)C[C@H]1C | . | . | . | . | . | .
COc1cc2c(cc1OC)-c1cc(NC3CCCCC3)nc(=O)n1CC2 | . | / | 72 | / | / | /
O=C1c2ccc([N+](=O)[O-])cc2C(=O)N1Cc1cccnc1 | . | . | . | . | 90 | .
C[C@@H]1CCCCO[C@@H](CN(C)CC2CC2)[C@@H](C)CN([C@H](C)CO)C(=O)c2cc(NC(=O)Nc3ccc(F)cc3)ccc2O1 | . | . | . | . | 78 | .
C/C=C1\COC(C(=O)NCCN2CCCC2)(C(F)(F)F)C=C1C=C1CCCCC1 (stereo unspecified) | . | . | / | . | . | .
COc1cc(C(c2sc3nc(C)nn3c2O)N2CCN(c3ccccc3)CC2)cc(OC)c1OC (stereo unspecified) | / | . | / | 8.5 | . | .
COc1ccccc1C#Cc1ccc2c(c1)[C@H]1[C@H](CCN1C(=O)c1ccc(F)cc1)[C@@H](CO)N2 | / | . | . | . | 54.0 | .
COC(=O)c1ccc(S(=O)(=O)N2CCc3ccccc32)cc1 | . | . | . | 12 | . | .
COc1ccc(CCNC(=O)COC(=O)CCC(=O)c2cccs2)cc1OC | . | . | . | . | . | .
CN(CCOc1ccc(Cl)cc1)C(=O)c1cccc(S(=O)(=O)N2CCN(c3ccccc3)CC2)c1 | / | . | . | 8.6 | . | .
O=S(=O)(c1cccc(Br)c1)N1CCN(C(=S)NCC2CCCO2)CC1 (stereo unspecified) | / | . | . | . | 67.7 | .
COc1cccc(NC(=O)N(C)C[C@H]2Oc3cc(C#Cc4ccccc4)ccc3S(=O)(=O)N([C@@H](C)CO)C[C@H]2C)c1 | . | / | . | . | . | .
COc1ccc(C2C3CCCCC3(O)CCN2C(=O)c2cccs2)cc1 (stereo unspecified) | / | / | 48 | / | / | /
COc1ccc(CN(C)C[C@H]2OCCCC[C@H](C)Oc3ccc(NS(=O)(=O)c4ccc(Cl)cc4)cc3C(=O)N([C@@H](C)CO)C[C@H]2C)cc1 | . | . | . | . | . | /
Cc1ccc(/C=N/n2c(-c3ccccc3)n[nH]c2=S)cc1 | . | . | . | . | . | /
C[C@H]1CN([C@@H](C)CO)S(=O)(=O)c2ccc(C#CC3CC3)cc2O[C@@H]1CN(C)Cc1ccc(F)cc1 | . | . | . | . | . | /
C[n+]1cccc(C(=O)NNC(=O)C23CC4CC(CC(C4)C2)C3)c1 | . | 109 | . | . | . | /
C[C@H](CO)N1C[C@H](C)[C@H](CN(C)Cc2ccc3c(c2)OCCN3C)OCc2ccccc2-c2c(n(C)c3ccccc23)C1=O | / | . | . | . | . | .
SMILES | miR122 inh | ERAP1 HTS inh | INS-1E GSIS act | CFTR F508del cor | DENV2 CPE | E-selectin induc
O=C(Cc1ccccc1)N1CC[C@H]2[C@H](CO)Nc3ccc(C#Cc4cccc(F)c4)cc3[C@H]21 | / | . | . | . | . | .
COc1ccc(CCNC(=O)CSc2ccccc2)cc1OC | / | . | 72.8 | / | . | .
CO[C@H]1CC[C@H]2CCN(C)C(=O)[C@@H](C)N(C)C(=O)c3cc(C#N)ccc3OC[C@H]1O2 | / | . | . | / | . | .
CC(=O)N(C)C[C@H]1Oc2ccc(N(C)C)cc2C(=O)N(C)C[C@@H]1C | / | / | . | / | / | /
NC(=O)COC(=O)c1ccccc1Oc1ccccc1 | / | / | 46.4 | . | . | .
Cc1cccc(S(=O)(=O)N2CC[C@@H]3[C@H]2c2cc(-c4ccccc4F)ccc2N(C)[C@H]3CO)c1 | . | . | . | . | ? | .
CN(C)CCCNC(=O)C[C@H]1CC[C@H](NS(=O)(=O)c2ccc(F)cc2)[C@@H](CO)O1 | / | . | . | . | . | .
CN(C)CCNc1cnn(-c2ccccc2)c(=O)c1Cl | / | . | . | . | . | .
Cc1ccc(/C=C2/C(=O)ON=C2c2ccccc2)o1 | / | / | . | . | 41.7 | /
CN1c2ccc(-c3ccccc3)cc2[C@@H]2[C@@H](CCN2S(=O)(=O)c2ccccc2F)[C@H]1CO | . | . | . | . | . | .
Cc1ccc(S(=O)(=O)NN2C(=O)c3ccccc3NC2c2ccccc2)cc1 (stereo unspecified) | . | . | . | . | . | /
COc1cc(/C=C2\SC(=Nc3ccccc3)NC2=O)cc(Cl)c1O | . | . | . | . | . | .
O=C(OCC(=O)N1CCc2ccccc21)[C@@H]1CC(O)CN1S(=O)(=O)c1ccccc1[N+](=O)[O-] (stereo partly specified) | . | . | . | . | ? | .
C[C@H]1CN([C@@H](C)CO)C(=O)c2cccc(NC(=O)C3CCOCC3)c2O[C@H]1CN(C)C(=O)Nc1ccc2c(c1)OCO2 | . | . | . | . | 37.0 | .
Cc1noc(C)c1S(=O)(=O)N(C)C[C@@H]1OCCCC[C@@H](C)Oc2ccc(NC(=O)Cc3ccccc3)cc2C(=O)N([C@@H](C)CO)C[C@@H]1C | / | . | . | . | 52 | .

Screens deposited in PubChem by Broad Institute.
